≈ marks a conversion by molar mass, not a printed value.
Key:
[1] = tested on: Human immunodeficiency virus; test: Antiviral activity against HIV 3B in human MT4 cells assessed as inhibition of virus-induced cytopathogenicity by MTT assay; assay type: functional, organism-based; details: Human immunodeficiency virus 1, 3B
Procedure, shortened: (§1)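 MT-4 cells resuspended at 6 × 10⁵ cells/mL, infected with HIV-1 IIIB or HIV-2 ROD at 100–300 CCID50, serial 5-fold compound dilutions. After 5 days, viability read by MTT reduction at 540 and 690 nm, median OD of three wells. EC50 = concentration giving 50% protection from viral cytopathic effect; mean ± SD of three separate experiments.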

[2] = tested on: Human immunodeficiency virus; test: Antiviral activity against HIV ROD in human MT4 cells assessed as inhibition of virus-induced cytopathogenicity by MTT assay; assay type: functional, organism-based; details: Human immunodeficiency virus 2, ROD; procedure, shortened: as §1
[3] = Selectivity index, ratio of CC50 for human MT4 cells to EC50 for HIV 3B; assay type: toxicity, cell-based; details: read-out: Ratio CC50/EC50
[4] = Cytotoxicity against mock-infected human MT4 cells by MTT assay; assay type: cell-based
Procedure, shortened: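 Mock-infected MT-4 cells (6 × 10⁵ cells/mL) exposed to serial 5-fold compound dilutions in parallel with infected cultures. After 5 days, viability measured by MTT formazan absorbance (540 and 690 nm; median OD of three wells). CC50 = concentration reducing OD540 of mock-infected control by 50%; mean ± SD of three separate experiments.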

[5] = Cytotoxicity against mock-infected human PBMC; assay type: cell-based
Procedure, shortened: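 Mock-infected PHA-stimulated PBMCs cultured with serial compound dilutions. Viability determined by trypan blue exclusion. CC50 = concentration reducing viability by 50%; mean ± SD of at least two separate experiments.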

[6] = tested on: Human immunodeficiency virus; test: Antiviral activity against HIV 3B in PHA-stimulated human PBMC assessed as inhibition of p24 antigen production by ELISA; assay type: functional, organism-based; details: Human immunodeficiency virus 1, 3B
Procedure, shortened: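 PBMCs from healthy donors isolated by density centrifugation, PHA-stimulated 3 days, washed, plated at 2 × 10⁵ per 200 µL with serial compound dilutions and infected with HIV at 1000 CCID50 per mL. On day 4, supernatant partly replaced with fresh compound-containing medium. At day 7, p24 in supernatant measured by ELISA. EC50 = 50% inhibition of p24; mean ± SD, at least two experiments.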

[7] = Selectivity index, ratio of CC50 for human MT4 cells to EC50 for HIV ROD; assay type: toxicity, cell-based; details: read-out: Ratio CC50/EC50
[8] = Selectivity index, ratio of IC50 for human PBMC to IC50 for HIV 3B

| EC50 [6] [µg/mL] | Compound | EC50 [1] [µg/mL] | EC50 [2] [µg/mL] | selectivity ratio [3] | CC50 [4] [µg/mL] | CC50 [5] [µg/mL] | selectivity ratio [7] | Ratio CC50/EC50 [8] |
| --- | --- | --- | --- | --- | --- | --- | --- | --- |
| – | Cc1ccnc2c1NC(=O)c1cccnc1N2C1CC1 [NEVIRAPINE] | 0.023 (≈ 0.0864 µM) | > 4 | > 176 | > 4 | – | – | – |
| 0.26 (≈ 0.604 µM) | Cn1cc(C(=O)O)c(=O)c2cc(O)c(N3CCN(c4ccc5ccccc5n4)CC3)cc21 | 0.08 (≈ 0.186 µM) | 0.033 (≈ 0.0767 µM) | 6 | 0.47 (≈ 1.09 µM) | 1.91 (≈ 4.44 µM) | 14 | 7 |
| – | COc1cc2c(=O)c(C(=O)O)cn(C)c2cc1N1CCN(c2nc3ccccc3s2)CC1 | > 0.05 | > 0.05 | < 1 | 0.05 (≈ 0.111 µM) | – | < 1 | – |
| – | Cn1cc(C(=O)O)c(=O)c2cc(O)c(N3CCN(c4cnccn4)CC3)cc21 | > 125 | > 125 | < 1 | > 125 | – | < 1 | – |
| 1.78 (≈ 4.51 µM) | COc1cc2c(=O)c(C(=O)O)cn(C)c2cc1N1CCN(c2ccccn2)CC1 | 0.47 (≈ 1.19 µM) | 0.4 (≈ 1.01 µM) | 5 | 2.55 (≈ 6.47 µM) | 8.46 (≈ 21.4 µM) | 6.5 | 5 |
| 0.4 (≈ 0.894 µM) | Cn1cc(C(=O)O)c(=O)c2cc(O)c(N3CCN(c4cccc(C(F)(F)F)c4)CC3)cc21 | ≥ 1.13 | ≥ 0.133 | – | 1.13 (≈ 2.53 µM) | 1.61 (≈ 3.6 µM) | – | 4 |
| – | Cn1cc(C(=O)O)c(=O)c2cc(C(F)(F)F)c(N3CCN(c4ccccn4)CC3)cc21 | > 13.9 | > 13.9 | < 1 | 13.9 (≈ 32.2 µM) | – | < 1 | – |
| – | Cn1cc(C(=O)O)c(=O)c2cc(C(F)(F)F)c(N3CCN(c4nc5ccccc5s4)CC3)cc21 | > 0.54 | > 0.54 | < 1 | 0.54 (≈ 1.11 µM) | – | < 1 | – |
| – | Cn1cc(C(=O)O)c(=O)c2cc(C(F)(F)F)c(N3CCN(c4cccc(C(F)(F)F)c4)CC3)cc21 | > 1.65 | > 1.65 | < 1 | 1.65 (≈ 3.3 µM) | – | < 1 | – |
| – | Cn1cc(C(=O)O)c(=O)c2cc(O)c(N3CCN(c4nc5ccccc5s4)CC3)cc21 | > 0.02 | > 0.02 | < 1 | 0.02 (≈ 0.0458 µM) | – | < 1 | – |
| – | Cc1cn([C@H]2C[C@H](N=[N+]=[N-])[C@@H](CO)O2)c(=O)[nH]c1=O [ZIDOVUDINE] | 0.0015 (≈ 0.00561 µM) | 0.0008 (≈ 0.00299 µM) | 1340 | 2.01 (≈ 7.52 µM) | – | 2480 | – |
| 0.39 (≈ 1.03 µM) | Cn1cc(C(=O)O)c(=O)c2cc(O)c(N3CCN(c4ccccn4)CC3)cc21 | 1.85 (≈ 4.86 µM) | 1.31 (≈ 3.44 µM) | > 68 | > 125 | ≥ 17.2 | > 96 | >=44 |
| – | Cn1cc(C(=O)O)c(=O)c2cc(N)c(N3CCN(c4ccccn4)CC3)cc21 | 0.058 (≈ 0.153 µM) | 0.097 (≈ 0.256 µM) | 15 | – | – | 10 | – |

Reference: ChEMBL document CHEMBL1140865, “Studies on anti-HIV quinolones: new insights on the C-6 position” (Bioorg Med Chem, 2009)
